Measured values reported in article PMC7686114 (Bioorganic chemistry, 2020).
Entries after “also recorded” stand apart in the source; their conditions may differ. Read-outs that look alike come from different tables or passages of the source.

Assays:
PDE11A = PDE11A (Homo sapiens, UniProt Q9HCR9); assay: PDE isoform selectivity, IMAP FP assay; assay type: biochemical
Procedure, shortened: (§1)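 Recombinant PDE enzymes were used at concentrations set empirically to give EC80 activity, in 10 mM Tris-HCl pH 7.4, 10 mM MgCl2, 0.1 mg/mL BSA. Test compound was preincubated with enzyme for 60 min at 30°C. TAMRA-cGMP (ex530/em590) or FAM-cAMP (ex485/em530), 50 nmol/L final, was then added for 30 min at 30°C. IMAP binding reagent followed for 10 min at 30°C, and fluorescence polarization was read.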

PDE7A = PDE7A (Homo sapiens, UniProt Q13946); assay: PDE isoform selectivity, IMAP FP assay; assay type: biochemical; settings: read-out: % inhibition at 50 μM, PDE7A (cAMP)
Procedure, shortened: as §1

PDE3A = PDE3A (Homo sapiens, UniProt Q14432); assay: PDE isoform selectivity, IMAP FP assay; assay type: biochemical
PDE3A, sequence (Q14432 whole entry, canonical isoform): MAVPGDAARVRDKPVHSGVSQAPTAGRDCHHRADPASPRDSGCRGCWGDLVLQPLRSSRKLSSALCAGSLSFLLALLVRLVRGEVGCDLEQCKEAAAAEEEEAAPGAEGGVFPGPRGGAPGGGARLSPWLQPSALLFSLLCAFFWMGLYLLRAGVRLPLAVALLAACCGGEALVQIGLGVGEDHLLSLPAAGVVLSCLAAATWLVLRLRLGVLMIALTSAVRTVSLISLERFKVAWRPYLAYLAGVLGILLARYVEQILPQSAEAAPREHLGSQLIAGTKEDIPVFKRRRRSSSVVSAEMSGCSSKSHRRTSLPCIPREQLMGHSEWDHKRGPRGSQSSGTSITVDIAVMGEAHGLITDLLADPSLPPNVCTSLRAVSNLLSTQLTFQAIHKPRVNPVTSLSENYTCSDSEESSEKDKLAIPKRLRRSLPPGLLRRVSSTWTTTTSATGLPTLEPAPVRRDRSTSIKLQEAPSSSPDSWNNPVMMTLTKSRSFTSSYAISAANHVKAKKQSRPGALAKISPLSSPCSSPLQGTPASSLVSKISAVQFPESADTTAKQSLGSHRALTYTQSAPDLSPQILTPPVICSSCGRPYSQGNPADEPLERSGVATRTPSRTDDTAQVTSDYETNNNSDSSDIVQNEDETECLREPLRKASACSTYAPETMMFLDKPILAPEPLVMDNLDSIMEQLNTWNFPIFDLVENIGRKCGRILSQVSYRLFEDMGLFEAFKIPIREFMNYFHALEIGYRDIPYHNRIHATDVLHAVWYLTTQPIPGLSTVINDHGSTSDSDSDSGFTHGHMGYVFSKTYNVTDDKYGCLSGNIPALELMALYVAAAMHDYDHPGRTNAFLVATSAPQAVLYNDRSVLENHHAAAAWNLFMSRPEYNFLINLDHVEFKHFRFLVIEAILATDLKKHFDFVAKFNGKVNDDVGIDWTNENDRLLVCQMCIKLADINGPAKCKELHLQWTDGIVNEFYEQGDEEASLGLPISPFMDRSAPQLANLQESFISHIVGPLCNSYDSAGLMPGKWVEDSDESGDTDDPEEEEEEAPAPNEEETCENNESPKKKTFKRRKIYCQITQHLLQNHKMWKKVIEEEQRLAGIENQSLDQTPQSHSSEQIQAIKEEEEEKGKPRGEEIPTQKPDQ
Procedure, shortened: as §1

PDE3B = PDE3B (Homo sapiens, UniProt Q13370); assay: PDE isoform selectivity, IMAP FP assay; assay type: biochemical
PDE3B, sequence (Q13370 whole entry, canonical isoform): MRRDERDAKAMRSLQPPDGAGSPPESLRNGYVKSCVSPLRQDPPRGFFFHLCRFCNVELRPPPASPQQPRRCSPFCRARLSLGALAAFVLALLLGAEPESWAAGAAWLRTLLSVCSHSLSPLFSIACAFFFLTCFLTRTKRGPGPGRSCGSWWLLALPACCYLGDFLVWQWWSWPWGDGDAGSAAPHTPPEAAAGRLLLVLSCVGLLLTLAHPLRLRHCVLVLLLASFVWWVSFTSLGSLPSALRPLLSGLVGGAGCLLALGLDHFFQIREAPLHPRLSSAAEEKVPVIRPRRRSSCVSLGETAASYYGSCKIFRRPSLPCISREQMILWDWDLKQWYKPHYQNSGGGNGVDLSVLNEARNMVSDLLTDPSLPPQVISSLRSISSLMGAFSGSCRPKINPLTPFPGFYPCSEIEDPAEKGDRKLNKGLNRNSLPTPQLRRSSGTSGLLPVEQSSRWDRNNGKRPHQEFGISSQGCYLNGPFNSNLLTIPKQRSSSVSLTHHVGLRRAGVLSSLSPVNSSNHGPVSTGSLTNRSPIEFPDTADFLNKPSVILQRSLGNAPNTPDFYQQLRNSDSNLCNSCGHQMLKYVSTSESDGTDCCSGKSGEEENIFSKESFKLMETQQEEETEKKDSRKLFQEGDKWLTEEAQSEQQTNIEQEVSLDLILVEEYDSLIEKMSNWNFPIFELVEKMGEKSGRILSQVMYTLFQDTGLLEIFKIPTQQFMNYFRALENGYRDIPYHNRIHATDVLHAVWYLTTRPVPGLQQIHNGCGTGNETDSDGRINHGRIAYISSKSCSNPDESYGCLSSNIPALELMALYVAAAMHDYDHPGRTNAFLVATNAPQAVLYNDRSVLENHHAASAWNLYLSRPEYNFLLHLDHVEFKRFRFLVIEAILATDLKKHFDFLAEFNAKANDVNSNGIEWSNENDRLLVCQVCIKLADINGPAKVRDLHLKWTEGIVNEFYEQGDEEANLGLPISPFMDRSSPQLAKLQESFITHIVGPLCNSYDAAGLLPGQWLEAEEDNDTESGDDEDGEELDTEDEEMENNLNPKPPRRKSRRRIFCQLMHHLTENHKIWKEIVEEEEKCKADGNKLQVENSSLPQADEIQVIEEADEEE
Procedure, shortened: as §1

[1] = system: all other PDE isozymes, including PDE6 and PDE11; assay: PDE isozyme selectivity panel; assay type: biochemical, human; settings: concentrations up to 50 μM
human recombinant PDE5 = human recombinant PDE5 (Homo sapiens, UniProt O76074); assay: PDE5 inhibition, IMAP fluorescence polarization assay; assay type: biochemical; settings: for fold reduction in PDE5 inhibitory potency compared to compound 7: vs compound 7 (4-COOH, 4-chlorophenyl)
PDE2A = PDE2A (Homo sapiens, UniProt O00408); assay: PDE isoform selectivity, IMAP FP assay; assay type: biochemical
PDE2A, sequence (O00408 whole entry, canonical isoform): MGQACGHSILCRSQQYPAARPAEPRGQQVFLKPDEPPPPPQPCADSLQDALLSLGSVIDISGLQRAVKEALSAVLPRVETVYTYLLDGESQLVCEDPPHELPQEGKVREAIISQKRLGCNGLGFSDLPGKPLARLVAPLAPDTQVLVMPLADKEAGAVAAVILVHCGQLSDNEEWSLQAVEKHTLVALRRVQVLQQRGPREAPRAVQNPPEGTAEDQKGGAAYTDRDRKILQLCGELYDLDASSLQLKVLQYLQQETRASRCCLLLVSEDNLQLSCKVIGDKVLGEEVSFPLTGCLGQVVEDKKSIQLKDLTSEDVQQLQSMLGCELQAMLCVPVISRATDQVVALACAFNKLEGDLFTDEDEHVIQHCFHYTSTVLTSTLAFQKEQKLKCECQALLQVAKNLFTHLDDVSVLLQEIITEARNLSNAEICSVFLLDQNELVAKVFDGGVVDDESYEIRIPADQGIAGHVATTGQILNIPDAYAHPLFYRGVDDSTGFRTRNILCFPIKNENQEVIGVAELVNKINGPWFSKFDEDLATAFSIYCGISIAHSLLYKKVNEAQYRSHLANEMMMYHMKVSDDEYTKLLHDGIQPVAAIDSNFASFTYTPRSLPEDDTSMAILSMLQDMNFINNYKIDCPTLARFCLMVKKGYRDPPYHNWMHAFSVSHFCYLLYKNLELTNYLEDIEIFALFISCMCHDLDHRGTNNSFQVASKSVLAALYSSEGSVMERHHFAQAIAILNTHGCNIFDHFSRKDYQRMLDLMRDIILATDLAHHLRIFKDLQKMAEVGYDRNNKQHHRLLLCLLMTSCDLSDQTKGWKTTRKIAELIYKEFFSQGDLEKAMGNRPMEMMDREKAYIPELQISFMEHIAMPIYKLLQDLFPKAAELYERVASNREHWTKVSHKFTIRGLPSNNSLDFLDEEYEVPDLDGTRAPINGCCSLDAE

PDE4B2 = PDE4B2 (Homo sapiens, UniProt Q07343); assay: PDE isoform selectivity, IMAP FP assay; assay type: biochemical; settings: read-out: % inhibition at 50 μM, PDE4B2 (cAMP)
Procedure, shortened: as §1

PDE8A = PDE8A (Homo sapiens, UniProt O60658); assay: PDE isoform selectivity, IMAP FP assay; assay type: biochemical; settings: read-out: % inhibition at 50 μM, PDE8A (cAMP)
Procedure, shortened: as §1

[2] = system: intracellular cGMP levels in HEK293 cells; assay: Luciferase cGMP biosensor assay; assay type: cell-based, human
Procedure, shortened: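 HEK293 cells stably expressing a GloSensor cGMP-40F construct (human PDE5A GAF-A fused to firefly luciferase) were G418-selected. Cells were seeded at 6×10⁴/well and attached overnight in DMEM + 10% FBS at 37°C, 5% CO2. They were preincubated at room temperature in CO2-independent medium with 10% FBS and 5 mmol/L luciferin. 50 μM sodium nitroprusside was added together with test compound, and luminescence was read every minute for 1 h.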

PDE10A = PDE10A (Homo sapiens, UniProt Q9Y233); assay: PDE isoform selectivity, IMAP FP assay; assay type: biochemical
Procedure, shortened: as §1

PDE9A = PDE9A (Homo sapiens, UniProt O76083); assay: PDE isoform selectivity, IMAP FP assay; assay type: biochemical; settings: read-out: % inhibition at 50 μM, PDE9A (cGMP)
Procedure, shortened: as §1

PDE1A = PDE1A (Homo sapiens, UniProt P54750); assay: PDE isoform selectivity, IMAP FP assay; assay type: biochemical
PDE1A, sequence (P54750 whole entry, canonical isoform): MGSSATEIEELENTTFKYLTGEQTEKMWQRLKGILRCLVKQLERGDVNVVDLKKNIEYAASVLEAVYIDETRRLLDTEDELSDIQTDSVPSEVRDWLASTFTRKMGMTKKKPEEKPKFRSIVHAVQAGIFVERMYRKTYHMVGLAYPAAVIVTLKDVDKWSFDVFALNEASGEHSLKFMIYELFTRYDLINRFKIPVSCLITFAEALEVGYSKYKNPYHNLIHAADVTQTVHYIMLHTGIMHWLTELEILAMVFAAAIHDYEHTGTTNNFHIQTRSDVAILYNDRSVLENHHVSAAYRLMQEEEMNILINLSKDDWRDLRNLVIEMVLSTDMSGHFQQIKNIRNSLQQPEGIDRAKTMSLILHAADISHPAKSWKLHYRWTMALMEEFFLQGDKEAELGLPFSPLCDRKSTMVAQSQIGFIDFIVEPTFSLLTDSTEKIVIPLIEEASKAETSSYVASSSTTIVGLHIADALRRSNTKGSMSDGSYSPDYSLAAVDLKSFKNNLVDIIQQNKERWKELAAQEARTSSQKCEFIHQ
Procedure, shortened: as §1

PDE6C = PDE6C (Homo sapiens, UniProt P51160); assay: PDE isoform selectivity, IMAP FP assay; assay type: biochemical; settings: read-out: % inhibition at 50 μM, PDE6C (cGMP)
Procedure, shortened: as §1

COX-2 = biological target: T1, COX-2 (Ovis aries, UniProt P79208); assay: COX-2 colorimetric assay; assay type: biochemical, ovine
T1 sequence (P79208 17-603): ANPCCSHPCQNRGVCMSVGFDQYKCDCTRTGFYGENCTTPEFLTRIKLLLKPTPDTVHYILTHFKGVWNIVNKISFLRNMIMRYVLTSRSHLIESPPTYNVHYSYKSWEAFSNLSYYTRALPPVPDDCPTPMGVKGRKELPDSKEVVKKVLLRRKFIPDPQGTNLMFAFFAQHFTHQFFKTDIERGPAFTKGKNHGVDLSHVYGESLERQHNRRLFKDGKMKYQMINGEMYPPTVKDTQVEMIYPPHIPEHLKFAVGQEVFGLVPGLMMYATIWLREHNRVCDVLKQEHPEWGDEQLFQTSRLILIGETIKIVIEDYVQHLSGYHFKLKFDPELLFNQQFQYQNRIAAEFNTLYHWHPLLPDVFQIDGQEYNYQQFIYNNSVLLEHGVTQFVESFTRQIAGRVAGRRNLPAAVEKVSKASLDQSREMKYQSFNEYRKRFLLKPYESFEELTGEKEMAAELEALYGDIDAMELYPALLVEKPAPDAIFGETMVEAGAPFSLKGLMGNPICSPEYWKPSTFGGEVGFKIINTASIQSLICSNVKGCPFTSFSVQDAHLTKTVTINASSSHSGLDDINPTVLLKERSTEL
Procedure, shortened: (§2)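 Ovine COX-1 or COX-2 was diluted with hemin in 0.1 M Tris-HCl, pH 8. Test compound or vehicle was preincubated with enzyme for 5 min at 25°C. Colorimetric substrate was added, then arachidonic acid, and the reaction ran 5 min more at 25°C. Activity was read as substrate absorbance at 590 nm.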

COX-1 = biological target: T2, COX-1 (Ovis aries, UniProt P05979); assay: COX-1 colorimetric assay; assay type: biochemical, ovine; settings: screening concentration 100 μM
T2 sequence (P05979 25-600): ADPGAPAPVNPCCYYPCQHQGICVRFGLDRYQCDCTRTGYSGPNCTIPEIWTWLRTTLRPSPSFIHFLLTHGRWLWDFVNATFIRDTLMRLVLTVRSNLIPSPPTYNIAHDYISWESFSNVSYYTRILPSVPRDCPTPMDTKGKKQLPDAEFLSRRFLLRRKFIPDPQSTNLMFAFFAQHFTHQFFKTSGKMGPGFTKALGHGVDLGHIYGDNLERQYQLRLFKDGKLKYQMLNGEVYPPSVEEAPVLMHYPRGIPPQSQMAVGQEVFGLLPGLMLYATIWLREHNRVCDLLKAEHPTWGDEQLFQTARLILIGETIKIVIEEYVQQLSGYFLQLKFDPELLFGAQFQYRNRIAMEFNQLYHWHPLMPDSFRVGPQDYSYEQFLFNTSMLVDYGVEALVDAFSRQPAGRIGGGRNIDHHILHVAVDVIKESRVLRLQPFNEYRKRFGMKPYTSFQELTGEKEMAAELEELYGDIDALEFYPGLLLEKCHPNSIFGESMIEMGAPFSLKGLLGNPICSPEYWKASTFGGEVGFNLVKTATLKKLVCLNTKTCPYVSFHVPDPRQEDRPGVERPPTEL
Procedure, shortened: as §2

[3] = read-out: PDE5 % inh at 50 (μM)

PDE11A, sequence (Q9HCR9 whole entry, canonical isoform): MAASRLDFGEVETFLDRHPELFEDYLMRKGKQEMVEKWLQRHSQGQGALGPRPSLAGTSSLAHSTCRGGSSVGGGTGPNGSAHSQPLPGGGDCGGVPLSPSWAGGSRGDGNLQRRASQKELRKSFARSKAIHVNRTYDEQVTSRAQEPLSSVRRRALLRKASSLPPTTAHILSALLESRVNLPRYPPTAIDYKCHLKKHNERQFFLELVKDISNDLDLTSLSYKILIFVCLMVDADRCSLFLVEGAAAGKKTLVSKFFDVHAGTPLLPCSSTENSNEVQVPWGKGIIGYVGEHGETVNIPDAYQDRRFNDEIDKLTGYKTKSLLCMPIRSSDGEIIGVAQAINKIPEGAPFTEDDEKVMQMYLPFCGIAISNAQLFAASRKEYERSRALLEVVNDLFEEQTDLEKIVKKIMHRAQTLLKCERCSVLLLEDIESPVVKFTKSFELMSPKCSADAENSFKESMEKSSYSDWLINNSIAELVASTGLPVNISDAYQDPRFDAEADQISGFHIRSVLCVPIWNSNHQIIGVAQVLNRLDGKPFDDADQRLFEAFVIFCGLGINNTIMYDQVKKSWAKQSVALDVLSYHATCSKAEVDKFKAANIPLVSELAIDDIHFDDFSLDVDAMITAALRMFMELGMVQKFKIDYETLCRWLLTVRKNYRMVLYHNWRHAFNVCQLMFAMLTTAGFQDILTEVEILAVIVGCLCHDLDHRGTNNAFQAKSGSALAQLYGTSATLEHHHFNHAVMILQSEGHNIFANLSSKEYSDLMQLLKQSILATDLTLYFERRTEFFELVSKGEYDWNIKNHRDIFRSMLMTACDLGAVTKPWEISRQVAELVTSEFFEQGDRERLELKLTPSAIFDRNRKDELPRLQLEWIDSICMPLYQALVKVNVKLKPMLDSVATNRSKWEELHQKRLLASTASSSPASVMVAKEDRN

Work on `CC(C)(C)C1=NN(c2ccc(C(=O)O)cc2)C(c2ccc(Cl)cc2Cl)C1` (centres unmarked) [Compound 11, 4-(3-(tert-Butyl)-5-(2,4-dichlorophenyl)-4,5-dihydro-1H-pyrazol-1-yl) benzoic acid] yielded an inhibition at 50 µM (PDE11A; read-out: % inhibition at 50 μM, PDE11A (cAMP)) of 0.9%, an inhibition at 50 µM (PDE11A; read-out: % inhibition at 50 μM, PDE11A (cGMP)) of 5.9% and an inhibition at 50 µM (PDE7A) of 9.1%. It also gave an inhibition at 50 µM (PDE3A; read-out: % inhibition at 50 μM, PDE3A (cAMP)) of 12.4%, an inhibition at 50 µM (PDE3A; read-out: % inhibition at 50 μM, PDE3A (cGMP)) of 36.2% and an inhibition at 50 µM (PDE3B; read-out: % inhibition at 50 μM, PDE3B (cAMP)) of 6.7%. The inhibition at 50 µM (PDE3B; read-out: % inhibition at 50 μM, PDE3B (cGMP)) was 15.7%, the “effect on activity of all other PDE isozymes” value [1] was “without significantly affecting the activity” and the IC50 (human recombinant PDE5) was 2.7 µM. It also gave an inhibition at 50 µM (human recombinant PDE5; read-out: % inhibition at 50 μM, PDE5A (cGMP)) of 97%, an inhibition at 50 µM (human recombinant PDE5; [3]) of 97% and an inhibition at 50 µM (PDE2A; read-out: % inhibition at 50 μM, PDE2A (cAMP)) of 5.6%. It also gave an inhibition at 50 µM (PDE2A; read-out: % inhibition at 50 μM, PDE2A (cGMP)) of 19.9%, an inhibition at 50 µM (PDE4B2) of 1.6% and an inhibition at 50 µM (PDE8A) of 4%. For the same compound, the “relative potency/efficacy in increasing intracellular cGMP levels” value ([2]; comparison among tadalafil, celecoxib, 11 and 19) was “substantially higher efficacy; also recorded: higher cellular potency”, the “intracellular cGMP levels (luminescence), concentration dependence” value ([2]; pretreated with sodium nitroprusside) was “concentration-dependent increase” and the inhibition at 50 µM (PDE10A; read-out: % inhibition at 50 μM, PDE10A (cAMP)) was 3.6%. It also gave an inhibition at 50 µM (PDE10A; read-out: % inhibition at 50 μM, PDE10A (cGMP)) of 4.5%, an inhibition at 50 µM (PDE9A) of 10.7% and an inhibition at 50 µM (PDE1A; read-out: % inhibition at 50 μM, PDE1A (cAMP)) of 2.6%. It also gave an inhibition at 50 µM (PDE1A; read-out: % inhibition at 50 μM, PDE1A (cGMP)) of 22% and an inhibition at 50 µM (PDE6C) of 16.2%.
`Cc1ccc(C2CC(C(C)(C)C)=NN2c2ccc(C(=O)O)cc2)cc1` (centres unmarked) [Compound 22, 4-(3-tert-Butyl-5-p-tolyl-4,5-dihydro-1H-pyrazol-1-yl)benzoic acid] was tested, and the “COX2 inhibition at 100 μM” value (COX-2; screening concentration 100 μM) was “no COX inhibition”, the “fold improvement in PDE5 inhibitory activity compared to celecoxib” value (human recombinant PDE5; ratio of IC50 vs celecoxib) was 4 fold and the inhibition at 50 µM (human recombinant PDE5; [3]) was 93%. For the same compound, the “COX1 inhibition at 100 μM” value (COX-1) was “no COX inhibition”.
For `CC(C)(C)C1=NN(c2ccc(S(=O)(=O)O)cc2)C(c2ccc(F)cc2)C1` (centres unmarked) [Compound 31, 4-(3-tert-Butyl-5-(4-fluorophenyl)-4,5-dihydro-1H-pyrazol-1-yl) benzenesulfonic acid], the IC50 (COX-2) was 80 µM, the IC50 (human recombinant PDE5) was 9.3 µM and the inhibition at 50 µM (human recombinant PDE5; [3]) was 80%.
Compound `CC(C)(C)C1=NN(c2ccc(S(=O)(=O)O)cc2)C(c2ccc(Cl)cc2)C1` (centres unmarked) [Compound 32, 4-(3-tert-Butyl-5-(4-chlorophenyl)-4,5-dihydro-1H-pyrazol-1-yl)benzenesulfonic acid] has an IC50 (COX-2) of 85 µM, an IC50 (human recombinant PDE5) of 8.7 µM and an inhibition at 50 µM (human recombinant PDE5; [3]) of 85%. For the same compound, the “fold reduction in PDE5 inhibitory potency compared to compound 7” value (human recombinant PDE5) was “about 2 fold”.
For `CC(C)(C)C1=NN(c2ccc(S(N)(=O)=O)cc2)C(c2ccc(Cl)cc2)C1` (centres unmarked) [Compound 33, 4-(3-tert-Butyl-5-(4-chlorophenyl)-4,5-dihydro-1H-pyrazol-1-yl)benzenesulfonamide], the IC50 (COX-2) was 34 µM, the IC50 (human recombinant PDE5) was 48.7 µM and the inhibition at 50 µM (human recombinant PDE5; [3]) was 57.5%. For the same compound, the “fold reduction in PDE5 inhibitory potency compared to compound 7” value (human recombinant PDE5) was “about 15 fold”.
